26 molecules from ChEMBL document CHEMBL1687897, “Design, synthesis and biological activity of pyrazolo[1,5-a]pyrimidin-7(4H)-ones as novel Kv7/KCNQ potassium channel activators” (Eur J Med Chem, 2011) can be followed below.

One may read the pEC50 as −log10 of the EC50, conventionally taken in molar units. Low values mean a high EC50, high ones a low EC50.

Assay [1] addresses Voltage-gated potassium channel, KQT; KCNQ2(Kv7.2)/KCNQ3(Kv7.3) (Homo sapiens, UniProt O43525+O43526). The assay is described as follows: Activation of KCNQ2/Q3 expressed in CHO cells by atomic absorption Rb'+ efflux assay. The class given is cell-based. In a few lines: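 CHO cells stably expressing KCNQ2/KCNQ3 were plated at 20,000 cells/well overnight at 37 °C. They were loaded 3 h in buffer containing 5.4 mM RbCl (pH 7.4), then washed three times with 5.4 mM KCl buffer. Compound was applied in 20 mM K+ depolarization buffer for 10 min. Supernatant Rb+ was read by flame atomic absorption at 780 nm against a 0–5 mg/l calibration. EC50 from n = 3.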

Assay [2] concerns the target T1, Voltage-gated potassium channel, KQT; KCNQ2(Kv7.2)/KCNQ3(Kv7.3) (Homo sapiens) (UniProt O43526+O43525). The assay is described as follows: Activation of human KCNQ2/Q3 expressed in CHO cells held at -80 mV for 500 ms followed by depolarized to -40 mV for 800 ms followed by 800 ms pulse-back to -80 mV assessed as increase in both activation and deactivation tail current at 100 uM by whole cell patch-clamp assay. A general note: Patch clamp records ionic current or voltage across a cell membrane.

The target in assay [3] is T1, Voltage-gated potassium channel, KQT; KCNQ2(Kv7.2)/KCNQ3(Kv7.3) (Homo sapiens). In words: Activation of human KCNQ2/Q3 expressed in CHO cells assessed as increase in channel current at -40 mV holding potential at 100 uM by whole cell patch-clamp assay. It counts as cell-based. Summed up: (§1)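 Perforated whole-cell patch clamp was run on CHO cells stably expressing KCNQ2/KCNQ3. Cells were held at −80 mV for 500 ms, stepped to −40 mV for 800 ms, then returned to −80 mV for 800 ms. The activation current and the deactivation tail current were measured, with a time course of current recorded at −40 mV.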

For assay [4] the target is unchanged. In words: Activation of KCNQ2/Q3 expressed in CHO cells at 100 uM by atomic absorption Rb'+ efflux assay. It counts as cell-based. In a few lines: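 Stable KCNQ2/KCNQ3 CHO cells were Rb+-loaded 3 h at 37 °C and washed. Compound was given once at a single screening concentration in 20 mM K+ depolarization buffer for 10 min. Supernatant Rb+ was measured by flame atomic absorption at 780 nm. A rubidium response under 15% of control was scored as no activity.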

Assay [5] shares this target. In words: Activation of human KCNQ2/Q3 expressed in CHO cells assessed as increase in channel current at -40 mV holding potential at 10 uM by whole cell patch-clamp assay. It counts as cell-based. Summed up:
as §1

Assay [6] has the same target. In words: Activation of human KCNQ2/Q3 expressed in CHO cells held at -80 mV for 500 ms followed by depolarized to -40 mV for 800 ms followed by 800 ms pulse-back to -80 mV assessed as increase in both activation and deactivation tail current at 10 uM by whole cell patch-clamp assay.
The target in assay [7] is T2, Potassium voltage-gated channel subfamily KQT member 1 (Homo sapiens, UniProt P51787).
T2 sequence (P51787 whole entry): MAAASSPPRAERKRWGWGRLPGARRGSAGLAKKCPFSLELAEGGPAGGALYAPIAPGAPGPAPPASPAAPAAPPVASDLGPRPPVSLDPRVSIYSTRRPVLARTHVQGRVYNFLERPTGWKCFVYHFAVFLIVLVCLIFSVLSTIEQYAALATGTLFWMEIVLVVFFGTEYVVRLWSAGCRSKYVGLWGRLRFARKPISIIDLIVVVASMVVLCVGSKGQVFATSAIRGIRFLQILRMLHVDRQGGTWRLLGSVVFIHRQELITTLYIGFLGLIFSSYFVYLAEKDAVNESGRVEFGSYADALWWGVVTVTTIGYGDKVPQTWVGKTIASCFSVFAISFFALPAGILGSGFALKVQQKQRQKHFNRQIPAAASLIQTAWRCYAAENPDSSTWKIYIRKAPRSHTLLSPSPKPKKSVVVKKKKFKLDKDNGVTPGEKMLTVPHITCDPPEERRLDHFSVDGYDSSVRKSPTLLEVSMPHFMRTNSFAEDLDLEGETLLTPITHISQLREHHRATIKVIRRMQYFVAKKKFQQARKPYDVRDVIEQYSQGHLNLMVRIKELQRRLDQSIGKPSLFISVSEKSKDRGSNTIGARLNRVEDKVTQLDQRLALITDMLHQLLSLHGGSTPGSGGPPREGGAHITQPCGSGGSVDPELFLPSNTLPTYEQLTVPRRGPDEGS
The assay is described as follows: Activation of KCNQ1 expressed in HEK293 cells by atomic absorption Rb'+ efflux assay. The class given is cell-based. In a few lines: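 HEK293 cells stably expressing KCNQ1 (G418 selection) were plated at 20,000 cells/well overnight. They were loaded 3 h with 5.4 mM RbCl buffer at 37 °C and washed. Compound was applied in 20 mM K+ depolarization buffer for 10 min. Supernatant Rb+ was measured by flame atomic absorption at 780 nm. EC50 from n = 3.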

Assay [8] in a line: Selectivity ratio of EC50 for KCNQ1 to KCNQ2/Q3 by atomic absorption Rb'+ efflux assay.

pEC50: −log10 of the molar value. Active and inactive are the calls of the source. No cut-off for these calls is given here.

Chain of Voltage-gated potassium channel, KQT; KCNQ2(Kv7.2)/KCNQ3(Kv7.3) (O43526 whole entry): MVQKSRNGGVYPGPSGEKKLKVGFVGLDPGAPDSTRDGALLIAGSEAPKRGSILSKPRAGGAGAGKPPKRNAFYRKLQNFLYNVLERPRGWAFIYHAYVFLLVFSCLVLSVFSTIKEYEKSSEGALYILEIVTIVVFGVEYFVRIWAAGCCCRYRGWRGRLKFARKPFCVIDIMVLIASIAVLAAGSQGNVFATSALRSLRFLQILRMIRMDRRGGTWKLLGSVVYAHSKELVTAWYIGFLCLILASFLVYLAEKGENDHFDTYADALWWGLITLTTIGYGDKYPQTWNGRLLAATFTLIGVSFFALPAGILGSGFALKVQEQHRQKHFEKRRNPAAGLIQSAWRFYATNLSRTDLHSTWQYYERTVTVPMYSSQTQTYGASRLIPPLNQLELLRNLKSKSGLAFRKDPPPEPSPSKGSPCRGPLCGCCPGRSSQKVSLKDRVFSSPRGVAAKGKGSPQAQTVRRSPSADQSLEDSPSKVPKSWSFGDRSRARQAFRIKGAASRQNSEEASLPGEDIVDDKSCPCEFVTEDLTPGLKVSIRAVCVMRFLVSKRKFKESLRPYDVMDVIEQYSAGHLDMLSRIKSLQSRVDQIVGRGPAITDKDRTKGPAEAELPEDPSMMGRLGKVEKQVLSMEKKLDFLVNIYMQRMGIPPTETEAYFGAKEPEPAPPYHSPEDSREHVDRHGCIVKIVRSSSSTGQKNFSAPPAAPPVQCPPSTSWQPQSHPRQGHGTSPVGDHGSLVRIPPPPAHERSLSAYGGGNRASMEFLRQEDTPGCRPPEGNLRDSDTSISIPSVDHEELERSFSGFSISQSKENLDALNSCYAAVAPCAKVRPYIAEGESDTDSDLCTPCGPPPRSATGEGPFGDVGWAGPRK
Chain of Voltage-gated potassium channel, KQT; KCNQ2(Kv7.2)/KCNQ3(Kv7.3) (O43525 whole entry): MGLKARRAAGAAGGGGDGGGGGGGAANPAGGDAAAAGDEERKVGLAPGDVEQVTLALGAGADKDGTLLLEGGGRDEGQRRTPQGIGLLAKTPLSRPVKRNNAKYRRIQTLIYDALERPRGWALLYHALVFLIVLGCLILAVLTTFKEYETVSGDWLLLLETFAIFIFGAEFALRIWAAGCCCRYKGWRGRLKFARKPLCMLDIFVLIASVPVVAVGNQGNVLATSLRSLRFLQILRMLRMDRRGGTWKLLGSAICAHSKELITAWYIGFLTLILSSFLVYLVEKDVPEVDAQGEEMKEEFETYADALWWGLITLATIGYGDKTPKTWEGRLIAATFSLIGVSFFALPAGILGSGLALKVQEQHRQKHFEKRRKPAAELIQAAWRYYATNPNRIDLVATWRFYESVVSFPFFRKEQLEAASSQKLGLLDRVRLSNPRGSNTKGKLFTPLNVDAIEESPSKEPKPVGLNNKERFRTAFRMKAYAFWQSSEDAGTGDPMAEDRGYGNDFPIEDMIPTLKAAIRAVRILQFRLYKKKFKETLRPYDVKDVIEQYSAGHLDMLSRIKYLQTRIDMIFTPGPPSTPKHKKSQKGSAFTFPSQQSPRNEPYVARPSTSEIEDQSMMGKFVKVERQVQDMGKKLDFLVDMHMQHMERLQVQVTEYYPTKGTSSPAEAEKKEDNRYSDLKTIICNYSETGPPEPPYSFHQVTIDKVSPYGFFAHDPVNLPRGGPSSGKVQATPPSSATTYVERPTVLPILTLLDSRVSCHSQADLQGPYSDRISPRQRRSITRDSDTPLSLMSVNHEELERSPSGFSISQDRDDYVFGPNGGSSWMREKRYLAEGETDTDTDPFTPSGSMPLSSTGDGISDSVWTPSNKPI

Turning to `O=c1cc(C(F)(F)F)[nH]c2c(-c3ccccc3)c(C(F)(F)F)nn12`, in assay [1], the pEC50 was 5.84. Besides, the outcome in assay [2] and in assay [3] was Active.

For `Oc1cc(-c2ccccc2)nc2c(-c3ccccc3)c(C(F)(F)F)nn12`, in assay [4], the result was inactive. The molecule `COc1ccc(-c2c(C(F)(F)F)nn3c(=O)cc(-c4cc(F)c(Cl)nc4Cl)[nH]c23)cc1OC` showed a pEC50 in assay [1] of 6.64. Regarding `CCOC(=O)c1c(C(F)(F)F)nn2c(=O)cc(CCl)[nH]c12`, the result in assay [4] was inactive.

On to `O=c1cc(CCl)[nH]c2c(-c3cccc4ccccc34)c(C(F)(F)F)nn12`, for which the pEC50 in assay [1] is 5.90. Consider `O=c1cc(-c2cc(F)c(F)c(F)c2F)[nH]c2c(-c3cccs3)c(C(F)(F)F)nn12`, for which, in assay [1], the negative logarithm of the EC50 (pEC50) is 6.80. In the case of `O=c1cc(C(F)F)[nH]c2c(-c3ccccc3)c(C(F)(F)F)nn12`, in assay [1], the pEC50 is 5.37. Turning to `CC(C)(C)c1cc(=O)n2nc(C(F)(F)F)c(-c3ccccc3)c2[nH]1`, the pEC50 in assay [1] is 5.21. In turn, `O=c1cc(-c2cc(F)c(F)cc2F)[nH]c2c(-c3ccc(Cl)cc3)c(C(F)(F)F)nn12` gave a pEC50 in assay [1] of 6.68.

`O=c1cc(C(F)(F)F)[nH]c2c(-c3ccc(Cl)cc3)c(C(F)(F)F)nn12`: in assay [1], the pEC50 was 5.69. On to `O=c1cc(-c2cccc([N+](=O)[O-])c2)[nH]c2c(-c3ccccc3)c(C(F)(F)F)nn12`, for which the pEC50 in assay [1] is 6.24. In the case of `O=c1cc(C(F)(F)F)[nH]c2c(-c3ccccc3)cnn12`, in assay [4], the outcome was inactive.

Molecule `O=c1cc(-c2cc(F)c(F)c(F)c2F)[nH]c2c(-c3ccccc3)c(C(F)(F)F)nn12` gave a pEC50 in assay [1] of 6.22.

The molecule `COc1ccc(-c2cc(=O)n3nc(C(F)(F)F)c(-c4ccccc4)c3[nH]2)cc1` showed a pEC50 in assay [1] of 5.71.

As for `CCOC(=O)Nc1ccc(NCc2ccc(F)cc2)cc1N` [EZOGABINE], in assay [1], the negative logarithm of the EC50 (pEC50) was 6.37. Further, in assay [5], the outcome was Active. In the case of `O=c1cc(C(F)(F)F)[nH]c2c(-c3c[nH]c4ccccc34)c(C(F)(F)F)nn12`, in assay [4], the outcome was inactive.

In assay [1], `O=c1cc(-c2cc(F)c(Cl)nc2Cl)[nH]c2c(-c3cccc4ccccc34)c(C(F)(F)F)nn12` gave a pEC50 of 6.82. Besides, the outcome in assay [6] and in assay [5] was Active. As to `Cc1nn2c(=O)cc(CCl)[nH]c2c1-c1ccccc1`, the result in assay [4] was inactive. The same measure, in the same setting: then `Cc1cc(O)n2nc(C(F)(F)F)c(-c3ccccc3)c2n1`, with “inactive”. Molecule `CC(C)(C)c1cc(=O)n2nc(C(F)(F)F)c(-c3cccc4ccccc34)c2[nH]1` gave a negative-log EC50 (pEC50) in assay [1] of 4.71. `O=c1cc(CN2CCCCC2)[nH]c2c(-c3ccccc3)c(C(F)(F)F)nn12`: the result in assay [4] was inactive. Take `O=c1cc(-c2cccc([N+](=O)[O-])c2)[nH]c2c(-c3cccs3)c(C(F)(F)F)nn12`: in assay [1], the pEC50 is 6.24. Still for that read-out and setting: to `O=c1cc(C(F)(F)F)[nH]c2c(-c3cccc4ccccc34)c(C(F)(F)F)nn12` belongs 5.30.

In the case of `O=c1cc(-c2cc(F)c(Cl)nc2Cl)[nH]c2c(-c3ccccc3)c(C(F)(F)F)nn12`, the results for the pEC50 in assay [1] and in assay [7] were 7.22 and 4.31, respectively. The outcome in assay [6] and in assay [5] was Active. In assay [8], the Ratio EC50 turned out to be 800. Molecule `O=c1cc(CCl)[nH]c2c(-c3ccccc3)c(C(F)(F)F)nn12` had a pEC50 in assay [1] of 5.64. Further, the result in assay [2] and in assay [3] was Active. As for `O=c1cc(CCl)[nH]c2c(-c3ccc(Cl)cc3)c(C(F)(F)F)nn12`, the negative logarithm of the EC50 (pEC50) in assay [1] is 5.63.
